This passage reports inhibition and IC50 results from ChEMBL document CHEMBL5696442, “Discovery of type II inhibitors of TGFβ-activated kinase 1 (TAK1) and mitogen-activated protein kinase kinase kinase kinase 2 (MAP4K2)” (J Med Chem, 2015).

Assay [1] deals with Tyrosine-protein kinase Fer (Homo sapiens, UniProt P16591). Nature of the assay: Inhibition of FER ACT labeling site in human A-375 cells at 5 uM by KiNativ Profiling analysis relative to control. The format is cell-based.
Assay [2] addresses T1, Ephrin type-A receptor 2 (Homo sapiens, UniProt P29317). The assay can be described thus: Inhibition of EphA2 (unknown origin) ACT labeling site by KiNativ Profiling analysis.
Assay [3] addresses DNA-PK/Ku70/Ku85 (Homo sapiens) (UniProt P78527+P12956+P13010). Nature of the assay: Inhibition of DNAPK ATP labeling site harbouring GHDEREHPFLVKGGEDLR in human A-375 cells at 5 uM by KiNativ Profiling analysis relative to control. It is filed as cell-based. Summed up:
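A375 melanoma cells treated live with compound at 5 μM, then lysed. Lysates were labeled with a lysine-reactive ATP or ADP-biotin probe (KiNativ). Read-out is how well the compound protects each kinase labeling site from probe labeling.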

Assay [4] addresses Serine/threonine-protein kinase WNK1 (Homo sapiens) (UniProt Q9H4A3). Nature of the assay: Inhibition of Wnk1 Lys2 labeling site in human A-375 cells at 5 uM by KiNativ Profiling analysis relative to control. It is filed as cell-based.
For assay [5], the target named is Cyclin-dependent kinase 6 (Homo sapiens) (UniProt Q00534). Nature of the assay: Inhibition of CDK6 Lys2 labeling site in human A-375 cells at 0.5 uM by KiNativ Profiling analysis relative to control. It is filed as cell-based. An outline of the steps: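 Live A375 melanoma cells were treated with compound at 5 or 0.5 μM. The cells were then lysed, and the lysates were labeled with a lysine-reactive ATP or ADP-biotin acyl probe (KiNativ). Inhibition is the compound's protection of each kinase labeling-site peptide from probe labeling, relative to untreated control.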

Assay [6] deals with Serine/threonine-protein kinase 10 (Homo sapiens) (UniProt O94804). Nature of the assay: Inhibition of LOK Lys1 labeling site harbouring ETGALAAAKVIETK in human A-375 cells at 0.5 uM by KiNativ Profiling analysis relative to control. It is filed as cell-based.
Assay [7] addresses T2, Mixed lineage kinase domain-like protein (Homo sapiens) (UniProt Q8NB16).
T2 sequence (whole entry): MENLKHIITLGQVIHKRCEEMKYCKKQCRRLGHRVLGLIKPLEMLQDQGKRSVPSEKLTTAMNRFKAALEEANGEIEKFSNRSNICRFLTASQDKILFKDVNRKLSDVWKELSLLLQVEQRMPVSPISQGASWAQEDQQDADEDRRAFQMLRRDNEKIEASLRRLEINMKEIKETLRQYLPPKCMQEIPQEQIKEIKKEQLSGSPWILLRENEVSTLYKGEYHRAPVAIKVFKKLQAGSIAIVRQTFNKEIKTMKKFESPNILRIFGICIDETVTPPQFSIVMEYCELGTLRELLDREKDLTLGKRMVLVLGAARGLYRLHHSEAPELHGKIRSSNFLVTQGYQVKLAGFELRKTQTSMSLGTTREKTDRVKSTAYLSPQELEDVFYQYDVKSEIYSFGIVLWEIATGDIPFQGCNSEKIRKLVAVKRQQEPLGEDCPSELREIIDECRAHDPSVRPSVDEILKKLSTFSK
The assay can be described thus: Inhibition of MLKL Lys1 labeling site in human A-375 cells at 0.5 uM by KiNativ Profiling analysis relative to control. The format is cell-based.

Assay [8] deals with T3, Serine/threonine-protein kinase 3 (Homo sapiens) (UniProt Q13188).
T3 sequence (whole entry): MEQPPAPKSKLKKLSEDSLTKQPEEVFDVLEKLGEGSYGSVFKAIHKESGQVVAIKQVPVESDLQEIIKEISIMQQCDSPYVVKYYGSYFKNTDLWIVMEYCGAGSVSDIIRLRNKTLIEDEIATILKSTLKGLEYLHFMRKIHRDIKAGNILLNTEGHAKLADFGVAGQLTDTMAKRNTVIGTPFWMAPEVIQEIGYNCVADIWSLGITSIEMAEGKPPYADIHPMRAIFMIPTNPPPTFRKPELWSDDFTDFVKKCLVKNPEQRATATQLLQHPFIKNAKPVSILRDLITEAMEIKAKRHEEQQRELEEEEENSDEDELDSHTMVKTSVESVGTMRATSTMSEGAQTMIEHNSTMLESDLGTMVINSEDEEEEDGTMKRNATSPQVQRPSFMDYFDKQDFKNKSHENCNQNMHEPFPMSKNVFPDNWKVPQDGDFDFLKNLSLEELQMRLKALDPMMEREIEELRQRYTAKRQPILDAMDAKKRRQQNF
The assay can be described thus: Inhibition of MST2 Lys2 labeling site harbouring DIKAGNILLNTEGHAK in human A-375 cells at 0.5 uM by KiNativ Profiling analysis relative to control. It is filed as cell-based.

Assay [9] addresses Interferon-induced, double-stranded RNA-activated protein kinase (Homo sapiens) (UniProt P19525). Nature of the assay: Inhibition of PKR Lys2 labeling site in human A-375 cells at 0.5 uM by KiNativ Profiling analysis relative to control. It is filed as cell-based.
Assay [10] deals with Mitogen-activated protein kinase 10 (Homo sapiens, UniProt P53779). Nature of the assay: Inhibition of JNK3 Lys2 labeling site in human A-375 cells at 0.05 uM by KiNativ Profiling analysis relative to control. It is filed as cell-based.
The target in assay [11] is T4, Mitogen-activated protein kinase kinase kinase 2 (Homo sapiens) (UniProt Q9Y2U5).
T4 sequence (whole entry): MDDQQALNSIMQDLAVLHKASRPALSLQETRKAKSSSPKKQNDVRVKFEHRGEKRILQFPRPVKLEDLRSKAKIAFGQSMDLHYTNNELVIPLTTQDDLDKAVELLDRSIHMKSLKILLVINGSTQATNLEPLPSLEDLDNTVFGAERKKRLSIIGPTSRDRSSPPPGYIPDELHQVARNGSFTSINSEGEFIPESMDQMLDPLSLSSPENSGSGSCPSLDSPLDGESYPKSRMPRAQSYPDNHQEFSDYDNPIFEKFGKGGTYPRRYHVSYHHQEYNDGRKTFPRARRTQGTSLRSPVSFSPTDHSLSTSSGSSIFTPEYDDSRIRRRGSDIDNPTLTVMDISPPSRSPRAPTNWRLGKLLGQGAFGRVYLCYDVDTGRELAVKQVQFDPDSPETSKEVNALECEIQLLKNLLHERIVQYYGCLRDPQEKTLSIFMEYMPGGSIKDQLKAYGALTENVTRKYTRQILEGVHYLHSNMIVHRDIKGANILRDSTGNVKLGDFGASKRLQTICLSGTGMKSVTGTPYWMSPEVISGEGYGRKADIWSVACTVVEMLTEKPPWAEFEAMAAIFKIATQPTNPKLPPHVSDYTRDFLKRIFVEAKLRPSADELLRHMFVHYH
Nature of the assay: Inhibition of MAP3K2 Lys1 labeling site harbouring ELAVKQVQFDPDSPETSKEVNALECEIQLLK in human A-375 cells at 0.05 uM by KiNativ Profiling analysis relative to control. The format is cell-based.

Assay [12] has as its target Serine/threonine-protein kinase WNK1 (Homo sapiens) (UniProt Q9H4A3). Nature of the assay: Inhibition of Wnk1 Lys2 labeling site in human A-375 cells at 0.05 uM by KiNativ Profiling analysis relative to control. It is filed as cell-based.
For assay [13], the target named is Misshapen-like kinase 1 (Homo sapiens) (UniProt Q8N4C8). Nature of the assay: Inhibition of ZC3 Lys2 labeling site in human Huh-7 cell lysate at 1 uM by KiNativ Profiling analysis relative to control. The format is subcellular.
Assay [14] addresses T1, Ephrin type-A receptor 2. The assay can be described thus: Inhibition of EphA2 ACT labeling site in human Huh-7 cells at 1 uM by KiNativ Profiling analysis relative to control. It is filed as cell-based.

T1 sequence (P29317 whole entry): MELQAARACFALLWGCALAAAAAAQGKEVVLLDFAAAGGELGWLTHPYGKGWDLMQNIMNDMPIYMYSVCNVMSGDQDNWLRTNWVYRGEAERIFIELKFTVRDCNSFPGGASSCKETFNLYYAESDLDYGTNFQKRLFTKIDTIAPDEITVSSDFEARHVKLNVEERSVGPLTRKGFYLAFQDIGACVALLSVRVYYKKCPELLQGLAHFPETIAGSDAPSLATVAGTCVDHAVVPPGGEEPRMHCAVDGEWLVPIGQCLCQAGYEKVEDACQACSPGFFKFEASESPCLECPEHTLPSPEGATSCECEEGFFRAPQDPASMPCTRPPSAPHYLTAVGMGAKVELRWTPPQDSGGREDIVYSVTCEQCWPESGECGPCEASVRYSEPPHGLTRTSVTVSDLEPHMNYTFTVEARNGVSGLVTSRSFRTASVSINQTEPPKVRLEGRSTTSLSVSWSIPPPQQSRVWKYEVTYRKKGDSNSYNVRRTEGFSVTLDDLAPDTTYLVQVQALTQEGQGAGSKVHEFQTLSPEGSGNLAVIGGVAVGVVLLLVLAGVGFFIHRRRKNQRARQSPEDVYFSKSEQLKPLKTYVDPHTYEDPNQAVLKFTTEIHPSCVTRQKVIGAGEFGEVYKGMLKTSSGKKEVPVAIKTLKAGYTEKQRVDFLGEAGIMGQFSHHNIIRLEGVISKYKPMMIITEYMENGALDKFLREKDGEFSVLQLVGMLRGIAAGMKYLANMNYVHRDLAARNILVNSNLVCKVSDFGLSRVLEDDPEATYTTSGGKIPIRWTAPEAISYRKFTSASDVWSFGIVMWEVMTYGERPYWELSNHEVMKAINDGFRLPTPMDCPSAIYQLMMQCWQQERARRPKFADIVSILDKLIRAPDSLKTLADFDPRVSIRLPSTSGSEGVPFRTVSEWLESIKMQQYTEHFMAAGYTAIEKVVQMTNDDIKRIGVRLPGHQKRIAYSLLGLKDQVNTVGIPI
Serine/threonine-protein kinase WNK1 (Homo sapiens), sequence (Q9H4A3 whole entry, looked up): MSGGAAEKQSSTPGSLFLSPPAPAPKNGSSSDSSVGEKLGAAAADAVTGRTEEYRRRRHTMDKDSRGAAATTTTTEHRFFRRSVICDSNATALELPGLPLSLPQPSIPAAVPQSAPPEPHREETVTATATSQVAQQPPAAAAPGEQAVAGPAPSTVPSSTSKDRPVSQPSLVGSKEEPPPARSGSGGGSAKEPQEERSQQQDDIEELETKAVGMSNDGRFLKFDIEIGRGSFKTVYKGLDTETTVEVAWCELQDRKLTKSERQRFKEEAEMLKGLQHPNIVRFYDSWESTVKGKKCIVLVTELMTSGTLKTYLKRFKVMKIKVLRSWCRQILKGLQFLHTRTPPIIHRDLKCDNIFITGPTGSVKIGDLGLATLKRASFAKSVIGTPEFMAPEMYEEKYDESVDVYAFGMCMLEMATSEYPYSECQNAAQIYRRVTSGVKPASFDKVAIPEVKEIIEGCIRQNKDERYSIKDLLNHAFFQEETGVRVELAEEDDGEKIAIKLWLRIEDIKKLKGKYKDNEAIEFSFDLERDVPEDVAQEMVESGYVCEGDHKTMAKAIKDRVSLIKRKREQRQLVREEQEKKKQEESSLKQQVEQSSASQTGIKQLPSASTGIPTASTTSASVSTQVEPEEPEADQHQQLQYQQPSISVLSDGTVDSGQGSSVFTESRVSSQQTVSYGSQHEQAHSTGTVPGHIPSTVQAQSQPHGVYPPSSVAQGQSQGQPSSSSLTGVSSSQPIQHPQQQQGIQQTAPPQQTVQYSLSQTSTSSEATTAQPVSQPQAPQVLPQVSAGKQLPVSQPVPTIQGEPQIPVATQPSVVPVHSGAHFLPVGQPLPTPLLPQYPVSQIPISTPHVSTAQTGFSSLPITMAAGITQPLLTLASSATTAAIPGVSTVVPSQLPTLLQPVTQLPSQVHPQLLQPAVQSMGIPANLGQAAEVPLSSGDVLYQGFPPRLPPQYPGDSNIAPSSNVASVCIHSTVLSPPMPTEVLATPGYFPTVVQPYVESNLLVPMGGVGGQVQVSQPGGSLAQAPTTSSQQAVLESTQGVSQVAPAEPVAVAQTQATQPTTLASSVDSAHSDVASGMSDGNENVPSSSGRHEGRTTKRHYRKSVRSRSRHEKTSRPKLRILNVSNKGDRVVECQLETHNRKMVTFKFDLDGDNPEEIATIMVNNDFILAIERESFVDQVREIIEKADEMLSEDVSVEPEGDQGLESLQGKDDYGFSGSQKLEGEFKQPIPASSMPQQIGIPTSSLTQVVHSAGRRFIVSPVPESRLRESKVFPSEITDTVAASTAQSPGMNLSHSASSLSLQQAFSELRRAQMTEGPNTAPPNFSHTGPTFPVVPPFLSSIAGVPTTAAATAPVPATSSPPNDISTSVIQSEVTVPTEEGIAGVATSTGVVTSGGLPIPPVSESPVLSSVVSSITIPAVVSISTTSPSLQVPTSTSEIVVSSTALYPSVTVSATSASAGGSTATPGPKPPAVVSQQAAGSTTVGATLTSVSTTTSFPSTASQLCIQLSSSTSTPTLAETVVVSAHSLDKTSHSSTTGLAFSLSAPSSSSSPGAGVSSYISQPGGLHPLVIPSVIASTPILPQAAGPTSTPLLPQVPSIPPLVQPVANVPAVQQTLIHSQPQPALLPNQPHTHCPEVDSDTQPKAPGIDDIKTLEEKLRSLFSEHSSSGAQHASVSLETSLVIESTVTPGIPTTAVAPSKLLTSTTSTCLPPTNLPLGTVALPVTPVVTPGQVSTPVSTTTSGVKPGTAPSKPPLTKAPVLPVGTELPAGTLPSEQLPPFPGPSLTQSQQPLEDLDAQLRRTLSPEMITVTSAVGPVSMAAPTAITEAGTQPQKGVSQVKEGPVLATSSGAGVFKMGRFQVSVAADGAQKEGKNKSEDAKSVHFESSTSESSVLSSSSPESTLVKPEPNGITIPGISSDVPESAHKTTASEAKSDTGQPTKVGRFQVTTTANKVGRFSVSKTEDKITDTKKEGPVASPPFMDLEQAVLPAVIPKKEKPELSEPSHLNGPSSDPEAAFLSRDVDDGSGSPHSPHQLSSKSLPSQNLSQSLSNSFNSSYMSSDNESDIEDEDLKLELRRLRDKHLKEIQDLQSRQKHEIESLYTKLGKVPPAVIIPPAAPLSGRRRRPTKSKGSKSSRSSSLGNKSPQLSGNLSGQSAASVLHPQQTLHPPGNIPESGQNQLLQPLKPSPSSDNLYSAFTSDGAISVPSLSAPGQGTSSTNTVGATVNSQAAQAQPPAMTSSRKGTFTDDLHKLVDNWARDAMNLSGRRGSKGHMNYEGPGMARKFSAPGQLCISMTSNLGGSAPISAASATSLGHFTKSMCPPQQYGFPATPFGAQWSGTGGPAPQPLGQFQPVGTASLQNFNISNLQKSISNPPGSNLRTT
Serine/threonine-protein kinase 10 (Homo sapiens), sequence (O94804 whole entry, looked up, the tested form may be a part): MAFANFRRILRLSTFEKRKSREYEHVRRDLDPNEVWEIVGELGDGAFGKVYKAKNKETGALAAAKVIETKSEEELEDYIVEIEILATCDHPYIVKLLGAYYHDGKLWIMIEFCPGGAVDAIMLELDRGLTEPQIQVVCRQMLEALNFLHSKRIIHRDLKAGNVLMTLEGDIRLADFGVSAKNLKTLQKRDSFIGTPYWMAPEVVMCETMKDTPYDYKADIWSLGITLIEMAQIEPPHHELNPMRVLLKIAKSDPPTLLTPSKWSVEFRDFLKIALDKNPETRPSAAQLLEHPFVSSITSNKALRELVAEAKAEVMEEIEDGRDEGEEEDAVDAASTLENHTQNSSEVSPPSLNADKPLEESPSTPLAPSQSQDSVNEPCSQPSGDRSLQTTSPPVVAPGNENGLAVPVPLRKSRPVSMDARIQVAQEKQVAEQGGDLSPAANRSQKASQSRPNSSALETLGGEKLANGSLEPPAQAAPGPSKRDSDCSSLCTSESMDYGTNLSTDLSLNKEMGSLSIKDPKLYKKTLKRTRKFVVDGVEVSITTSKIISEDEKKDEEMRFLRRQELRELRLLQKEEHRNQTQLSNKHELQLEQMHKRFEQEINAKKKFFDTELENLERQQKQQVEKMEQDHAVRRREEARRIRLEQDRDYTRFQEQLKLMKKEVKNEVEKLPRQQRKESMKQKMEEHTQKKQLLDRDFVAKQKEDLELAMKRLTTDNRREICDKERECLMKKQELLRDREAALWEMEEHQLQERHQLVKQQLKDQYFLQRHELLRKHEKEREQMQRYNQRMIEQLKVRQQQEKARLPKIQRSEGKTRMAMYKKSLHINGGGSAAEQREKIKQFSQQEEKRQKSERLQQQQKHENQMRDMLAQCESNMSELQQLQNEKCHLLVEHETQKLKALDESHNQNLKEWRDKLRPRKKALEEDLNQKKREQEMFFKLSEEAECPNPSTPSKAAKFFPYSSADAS
Interferon-induced, double-stranded RNA-activated protein kinase (Homo sapiens), sequence (P19525 whole entry): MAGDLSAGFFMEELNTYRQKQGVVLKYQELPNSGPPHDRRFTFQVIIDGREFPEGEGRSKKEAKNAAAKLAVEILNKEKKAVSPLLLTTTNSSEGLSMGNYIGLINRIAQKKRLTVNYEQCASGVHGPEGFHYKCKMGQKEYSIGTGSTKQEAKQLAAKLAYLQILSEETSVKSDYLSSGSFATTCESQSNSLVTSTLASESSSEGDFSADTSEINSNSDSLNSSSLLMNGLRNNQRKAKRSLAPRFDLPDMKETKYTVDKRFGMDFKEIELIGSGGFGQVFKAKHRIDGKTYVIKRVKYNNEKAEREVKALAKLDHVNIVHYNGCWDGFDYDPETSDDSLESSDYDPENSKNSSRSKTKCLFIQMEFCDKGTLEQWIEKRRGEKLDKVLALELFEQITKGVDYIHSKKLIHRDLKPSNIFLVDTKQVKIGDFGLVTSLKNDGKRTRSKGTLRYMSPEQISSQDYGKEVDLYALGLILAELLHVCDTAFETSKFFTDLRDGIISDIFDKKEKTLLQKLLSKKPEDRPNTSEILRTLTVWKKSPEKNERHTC

In the case of `CCN1CCN(Cc2ccc(NC(=O)c3ccc(C)c(/C=C/c4cnc5[nH]ccc5c4OC)c3)cc2C(F)(F)F)CC1`, the inhibition in [1] stood at 74%; in assay [3], 13.8%; in assay [4], 14.3%; in [5] it was 11.4%; in assay [6] it was 60.7%; in assay [7], 20.1%. For the same molecule, the inhibition in assay [8] is -9.8%; in assay [9], -9.6%; in [10], 23.9%; in assay [11] it was 5.2%; in [12], 7.1%. Further, on Ephrin type-A receptor 2 [2], the IC50 stood at 0.077 µM.
As to `CNc1cc(Oc2cc(C(=O)Nc3cc(-n4cnc(C)c4)cc(C(F)(F)F)c3)ccc2C)ncn1`, the inhibition in assay [13] was 24.1%.
Turning to `CCN1CCN(Cc2ccc(NC(=O)c3ccc(C)c(Oc4ccnc5[nH]ccc45)c3)cc2C(F)(F)F)CC1`, the inhibition was 96.8% in assay [1]; 17.1% in assay [3]; -5.5% in assay [4]; 3.9% in [5]; 71.7% in [6]; 7.8% in assay [7]. For the same molecule, the inhibition in assay [8] was -3.5%; in assay [9] it was -5.5%; in assay [10], 50.3%; in [11] it was 11.8%; in [12], -3.5%; at Ephrin type-A receptor 2 [14], 16.1%. Also, on Ephrin type-A receptor 2 [2], the IC50 was 0.773 µM.
`CNc1cc(Oc2cc(C(=O)Nc3cc(N4CCN(C)CC4)cc(C(F)(F)F)c3)ccc2C)ncn1`: the figures for the inhibition (in [13]; on Ephrin type-A receptor 2 [14]) were 2.7% and 69.2%, respectively.

The inhibition is the relative decrease from the control value, in per cent. By IC50 is commonly meant the concentration at which inhibition is half-maximal.
